Laboratory results from ChEMBL document CHEMBL4609999, “Novel alkoxyamide-based histone deacetylase inhibitors reverse cisplatin resistance in chemoresistant cancer cells” (Bioorg Med Chem, 2020).
The source made the active and inactive calls. The rule behind the calls is not given here.

Columns and labels:
[1] = species on record: Homo sapiens; assay: Potentiation of cisplatin-induced apoptosis in human Cal27CisR cells assessed as increase in caspase 3/7 activation at 0.8 uM incubated for 24 hrs followed by cisplatin addition by Hoechst 33342 staining based fluorescence assay; assay type: functional, cell-based
Procedure, shortened: (§1)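 Cal27 cells pretreated with HDACi at 0.4, 0.8 or 2.8 µM, then 24 h more with 3 µM cisplatin. Cal27CisR cells pretreated at 0.8 or 8 µM, then 24 h with 25 µM cisplatin. 100 µM cisplatin as positive control. Active caspase 3/7 imaged by green fluorescence, nuclei counterstained with Hoechst 33342 (blue).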

[2] = species on record: Homo sapiens; assay: Induction of apoptosis in human Cal27CisR cells assessed as increase in caspase 3/7 activation at 0.8 uM incubated for 24 hrs by Hoechst 33342 staining based fluorescence assay; assay type: functional, cell-based
[3] = target: T1, Protein deacetylase HDAC6 (Homo sapiens) (UniProt Q9UBN7); assay: Inhibition of HDAC6 in human Cal27CisR cells assessed as increase in acetylated alpha-tubulin at 1.5 uM incubated for 24 hrs by immunoblot analysis; assay type: cell-based
T1 sequence (whole entry): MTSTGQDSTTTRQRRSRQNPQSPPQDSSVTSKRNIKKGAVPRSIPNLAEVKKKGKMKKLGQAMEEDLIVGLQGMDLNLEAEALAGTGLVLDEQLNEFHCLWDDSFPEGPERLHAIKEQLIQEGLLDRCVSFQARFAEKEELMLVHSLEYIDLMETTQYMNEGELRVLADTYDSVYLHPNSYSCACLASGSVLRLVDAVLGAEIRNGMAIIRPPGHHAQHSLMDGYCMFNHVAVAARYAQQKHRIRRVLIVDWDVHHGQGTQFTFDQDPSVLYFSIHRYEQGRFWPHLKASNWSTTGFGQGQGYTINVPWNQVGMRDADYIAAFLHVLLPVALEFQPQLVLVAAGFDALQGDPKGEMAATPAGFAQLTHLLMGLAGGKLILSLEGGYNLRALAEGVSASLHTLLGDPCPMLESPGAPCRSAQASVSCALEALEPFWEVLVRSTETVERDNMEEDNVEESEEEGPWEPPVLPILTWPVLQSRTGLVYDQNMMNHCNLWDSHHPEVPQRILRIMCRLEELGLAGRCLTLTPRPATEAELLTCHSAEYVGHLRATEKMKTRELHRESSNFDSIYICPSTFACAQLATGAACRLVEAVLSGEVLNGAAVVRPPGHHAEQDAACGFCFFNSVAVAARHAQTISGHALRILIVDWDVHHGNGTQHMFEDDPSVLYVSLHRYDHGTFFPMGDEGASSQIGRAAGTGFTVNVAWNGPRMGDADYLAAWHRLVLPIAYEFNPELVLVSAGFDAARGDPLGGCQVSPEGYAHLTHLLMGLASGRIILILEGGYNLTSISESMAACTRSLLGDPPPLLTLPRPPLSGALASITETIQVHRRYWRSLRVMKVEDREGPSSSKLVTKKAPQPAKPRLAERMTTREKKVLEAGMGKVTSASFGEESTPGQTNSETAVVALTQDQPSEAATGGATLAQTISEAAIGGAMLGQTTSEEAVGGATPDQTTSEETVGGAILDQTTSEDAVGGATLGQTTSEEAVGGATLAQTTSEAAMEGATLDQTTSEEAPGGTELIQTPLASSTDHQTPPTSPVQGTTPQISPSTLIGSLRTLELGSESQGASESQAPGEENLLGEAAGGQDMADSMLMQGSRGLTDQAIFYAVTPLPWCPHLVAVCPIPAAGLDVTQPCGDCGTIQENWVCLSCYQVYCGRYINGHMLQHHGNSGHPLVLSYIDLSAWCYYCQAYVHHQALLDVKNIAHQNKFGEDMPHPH
Procedure, shortened: (§2)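 Cal27 and Cal27CisR cells incubated 24 h with vehicle or with inhibitor at 1.5, 3 or 5 µM. Western blot for α-tubulin, acetyl-α-tubulin and acetyl-histone H3.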

[4] = target: Histone deacetylase; assay: Inhibition of HDAC in human Cal27 cells; assay type: cell-based; conditions: cal-27
[5] = target: Histone deacetylase 2 (Homo sapiens, UniProt Q92769); assay: Inhibition of recombinant human HDAC2
Histone deacetylase 2, sequence (Q92769 whole entry): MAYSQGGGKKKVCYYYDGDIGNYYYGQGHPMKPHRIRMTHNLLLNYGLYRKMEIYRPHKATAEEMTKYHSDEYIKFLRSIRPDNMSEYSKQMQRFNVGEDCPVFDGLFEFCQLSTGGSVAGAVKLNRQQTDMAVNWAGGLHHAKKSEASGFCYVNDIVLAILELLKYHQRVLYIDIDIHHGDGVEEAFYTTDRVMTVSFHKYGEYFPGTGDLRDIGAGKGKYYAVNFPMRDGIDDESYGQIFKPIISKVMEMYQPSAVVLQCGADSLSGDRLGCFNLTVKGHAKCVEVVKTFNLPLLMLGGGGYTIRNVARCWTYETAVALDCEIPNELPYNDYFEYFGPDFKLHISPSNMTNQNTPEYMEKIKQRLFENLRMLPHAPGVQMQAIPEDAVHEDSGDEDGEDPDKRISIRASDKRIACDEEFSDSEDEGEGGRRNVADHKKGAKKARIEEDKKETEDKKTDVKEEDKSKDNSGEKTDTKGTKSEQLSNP

[6] = target: T2, Class 1 histone deacetylase (Homo sapiens) (UniProt Q13547+O15379+Q92769+Q9BY41); assay: Inhibition of class 1 histone deacetylase in human CAL27 cells assessed as increase in H3 histone acetylation at 1.5 uM incubated for 24 hrs by immunoblot analysis; assay type: cell-based; conditions: CAL-27; procedure, shortened: as §2
[7] = target: Histone deacetylase; assay: Inhibition of HDAC in human A2780 cells; assay type: cell-based
[8] = target: T2, Class 1 histone deacetylase (Homo sapiens); assay: Inhibition of class 1 histone deacetylase in human Cal27CisR cells assessed as increase in H3 histone acetylation at 1.5 uM incubated for 24 hrs by immunoblot analysis; assay type: cell-based; procedure, shortened: as §2
[9] = test system: CAL-27; assay: Potentiation of cisplatin-induced apoptosis in human CAL27 cells assessed as increase in caspase 3/7 activation at 0.8 uM incubated for 24 hrs followed by cisplatin addition by Hoechst 33342 staining based fluorescence assay; assay type: functional, cell-based; procedure, shortened: as §1
[10] = Potentiation of cisplatin-induced cytotoxicity against human Cal27CisR cells assessed as shift factor by measuring ratio of cisplatin IC50 to cisplatin IC50 in presence of compound at 0.8 uM incubated for 72 hrs followed by cisplatin addition and measured after 72 hrs by MTT assay; assay type: functional
Procedure, shortened: (§3)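 MTT shift assay. Cal27 cells received HDACi at 0.2, 0.4 or 1.4 µM; Cal27CisR cells received 0.8 or 6 µM. Cells were incubated 72 h with a cisplatin range. Shift factor = cisplatin IC50 alone / cisplatin IC50 with HDACi, significance by t-test (p<0.05). Pooled mean of ≥3 experiments, each in triplicate.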

[11] = target: T1, Protein deacetylase HDAC6 (Homo sapiens); assay: Inhibition of HDAC6 in human CAL27 cells assessed as increase in acetylated alpha-tubulin at 1.5 uM incubated for 24 hrs by immunoblot analysis; assay type: cell-based; conditions: CAL-27; procedure, shortened: as §2
[12] = test system: CAL-27; assay: Cytotoxicity against human CAL27 cells assessed as reduction in cell viability by MTT assay; assay type: functional, cell-based
[13] = target: T3, Histone deacetylase 8 (Homo sapiens, UniProt Q9BY41); assay: Inhibition of recombinant human HDAC8
T3 sequence (Q9BY41 whole entry): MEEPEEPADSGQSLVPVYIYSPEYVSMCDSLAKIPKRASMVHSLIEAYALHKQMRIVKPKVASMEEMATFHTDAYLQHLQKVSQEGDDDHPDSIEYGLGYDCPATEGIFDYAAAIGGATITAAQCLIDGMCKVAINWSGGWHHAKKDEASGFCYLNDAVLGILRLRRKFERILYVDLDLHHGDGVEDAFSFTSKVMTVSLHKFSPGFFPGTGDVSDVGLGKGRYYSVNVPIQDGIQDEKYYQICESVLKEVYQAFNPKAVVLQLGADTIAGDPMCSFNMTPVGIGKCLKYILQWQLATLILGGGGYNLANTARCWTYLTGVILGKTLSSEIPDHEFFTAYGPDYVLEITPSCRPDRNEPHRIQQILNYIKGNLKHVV

[14] = test system: A2780; assay: Cytotoxicity against human A2780 cells assessed as reduction in cell viability by MTT assay; assay type: functional, cell-based
[15] = target: Histone deacetylase 4 (Homo sapiens, UniProt P56524); assay: Inhibition of recombinant human HDAC4
Histone deacetylase 4, sequence (P56524 whole entry): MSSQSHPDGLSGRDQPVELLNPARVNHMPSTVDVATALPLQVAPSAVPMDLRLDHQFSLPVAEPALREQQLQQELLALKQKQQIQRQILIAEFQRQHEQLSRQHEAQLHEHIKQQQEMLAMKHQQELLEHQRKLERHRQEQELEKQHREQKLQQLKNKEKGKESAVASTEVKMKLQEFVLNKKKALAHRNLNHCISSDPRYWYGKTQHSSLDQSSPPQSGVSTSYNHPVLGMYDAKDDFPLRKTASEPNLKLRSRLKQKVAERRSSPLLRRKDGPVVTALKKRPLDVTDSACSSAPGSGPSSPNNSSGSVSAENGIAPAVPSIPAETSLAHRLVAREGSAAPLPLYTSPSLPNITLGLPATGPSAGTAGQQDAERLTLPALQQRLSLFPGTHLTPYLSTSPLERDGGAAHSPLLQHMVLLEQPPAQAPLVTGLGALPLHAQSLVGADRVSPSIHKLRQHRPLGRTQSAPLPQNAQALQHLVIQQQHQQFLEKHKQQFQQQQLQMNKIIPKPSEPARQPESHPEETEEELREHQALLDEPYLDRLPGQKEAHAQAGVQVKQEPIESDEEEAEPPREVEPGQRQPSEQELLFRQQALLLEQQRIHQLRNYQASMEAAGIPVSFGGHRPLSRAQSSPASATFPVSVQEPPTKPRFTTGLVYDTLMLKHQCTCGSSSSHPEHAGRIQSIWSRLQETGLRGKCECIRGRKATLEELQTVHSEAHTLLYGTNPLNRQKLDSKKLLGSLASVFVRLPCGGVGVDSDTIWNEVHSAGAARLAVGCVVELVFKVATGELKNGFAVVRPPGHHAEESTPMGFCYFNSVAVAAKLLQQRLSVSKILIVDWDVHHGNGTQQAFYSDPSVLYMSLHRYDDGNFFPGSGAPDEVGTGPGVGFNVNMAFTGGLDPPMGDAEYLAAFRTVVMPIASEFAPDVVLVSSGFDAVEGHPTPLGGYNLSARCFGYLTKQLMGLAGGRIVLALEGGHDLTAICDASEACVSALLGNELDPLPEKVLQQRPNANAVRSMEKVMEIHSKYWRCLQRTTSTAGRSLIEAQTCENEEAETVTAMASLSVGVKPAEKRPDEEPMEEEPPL

[16] = test system: CAL-27; assay: Potentiation of cisplatin-induced cytotoxicity against human CAL27 cells assessed as shift factor by measuring ratio of cisplatin IC50 to cisplatin IC50 in presence of compound at 0.4 uM incubated for 72 hrs followed by cisplatin addition and measured after 72 hrs by MTT assay; assay type: functional; procedure, shortened: as §3
[17] = target: T4, Protein deacetylase HDAC6 (Homo sapiens, UniProt Q9UBN7); assay: Inhibition of recombinant human HDAC6
T4 sequence (Q9UBN7 whole entry): T1 sequence (whole entry)

[18] = test system: CAL-27; assay: Induction of apoptosis in human CAL27 cells assessed as increase in caspase 3/7 activation at 0.8 uM incubated for 24 hrs by Hoechst 33342 staining based fluorescence assay; assay type: functional, cell-based
[19] = target: T2, Class 1 histone deacetylase (Homo sapiens); assay: Inhibition of class 1 histone deacetylase in human Cal27CisR cells assessed as increase in H3 histone acetylation at 5 uM incubated for 24 hrs by immunoblot analysis; assay type: cell-based; procedure, shortened: as §2
[20] = test system: CAL-27; assay: Potentiation of cisplatin-induced cytotoxicity against human CAL27 cells assessed as shift factor by measuring ratio of cisplatin IC50 to cisplatin IC50 in presence of compound at 1.4 uM incubated for 72 hrs followed by cisplatin addition and measured after 72 hrs by MTT assay; assay type: functional; procedure, shortened: as §3
[21] = species on record: Homo sapiens; assay: Potentiation of cisplatin-induced apoptosis in human Cal27CisR cells assessed as increase in caspase 3/7 activation at 8 uM incubated for 24 hrs followed by cisplatin addition by Hoechst 33342 staining based fluorescence assay; assay type: functional, cell-based; procedure, shortened: as §1
[22] = species on record: Homo sapiens; assay: Induction of apoptosis in human Cal27CisR cells assessed as increase in caspase 3/7 activation at 8 uM incubated for 24 hrs by Hoechst 33342 staining based fluorescence assay; assay type: functional, cell-based
[23] = target: T1, Protein deacetylase HDAC6 (Homo sapiens); assay: Inhibition of HDAC6 in human Cal27CisR cells assessed as increase in acetylated alpha-tubulin at 5 uM incubated for 24 hrs by immunoblot analysis; assay type: cell-based; procedure, shortened: as §2
[24] = test system: CAL-27; assay: Induction of apoptosis in human CAL27 cells assessed as increase in caspase 3/7 activation at 2.8 uM incubated for 24 hrs by Hoechst 33342 staining based fluorescence assay; assay type: functional, cell-based
[25] = test system: CAL-27; assay: Potentiation of cisplatin-induced apoptosis in human CAL27 cells assessed as increase in caspase 3/7 activation at 2.8 uM incubated for 24 hrs followed by cisplatin addition by Hoechst 33342 staining based fluorescence assay; assay type: functional, cell-based; procedure, shortened: as §1
[26] = Potentiation of cisplatin-induced cytotoxicity against human Cal27CisR cells assessed as shift factor by measuring ratio of cisplatin IC50 to cisplatin IC50 in presence of compound at 6 uM incubated for 72 hrs followed by cisplatin addition and measured after 72 hrs by MTT assay; assay type: functional; procedure, shortened: as §3
[27] = target: T2, Class 1 histone deacetylase (Homo sapiens); assay: Inhibition of class 1 histone deacetylase in human CAL27 cells assessed as increase in H3 histone acetylation at 5 uM incubated for 24 hrs by immunoblot analysis; assay type: cell-based; conditions: CAL-27; procedure, shortened: as §2
[28] = target: T1, Protein deacetylase HDAC6 (Homo sapiens); assay: Inhibition of HDAC6 in human CAL27 cells assessed as increase in acetylated alpha-tubulin at 5 uM incubated for 24 hrs by immunoblot analysis; assay type: cell-based; conditions: CAL-27; procedure, shortened: as §2

Row | Compound | IC50 [4] [µM] | Ki [5] [µM] | IC50 [7] [µM] | IC50 [12] [µM] | Ki [13] [µM] | IC50 [14] [µM] | Ki [15] [µM] | Ki [17] [µM] | further results
1 | Cc1cc(C)cc(C(=O)NOCCCCCC(=O)NO)c1 | 0.55 | 0.08 | 0.17 | 0.76 | 4.81 | 0.97 | > 100 | 0.05 | Activity [1]: Active; Activity [2]: Active; inhibition [3]: Active; inhibition [6]: Active; inhibition [8]: Active; Activity [9]: Active; PF [10]: 8.36; inhibition [11]: Active; PF [16]: 3; Activity [18]: Active
2 | O=C(CCCCCONC(=O)c1cc(I)cc(I)c1I)NO | 9.4 | 1.33 | 7.2 | 45 | 10 | 64 | > 100 | 0.33 | 
3 | O=C(CCCCCONC(=O)c1cc(C(F)(F)F)cc(C(F)(F)F)c1)NO | 10.56 | 0.55 | 11 | 15.8 | 4.9 | 30.5 | 83.7 | 0.56 | 
4 | O=C(CCCCCONC(=O)c1c(Cl)cncc1Cl)NO | 12.7 | 1.36 | 14.5 | 28.1 | 18.9 | 68.4 | > 100 | 0.35 | 
5 | COc1cc(C(=O)NOCCCCCC(=O)NO)cc(OC)c1OC | 1.48 | 0.09 | 1.18 | 3.07 | 6.4 | 13.8 | 93.1 | 0.06 | inhibition [19]: Active; PF [20]: 1.95; Activity [21]: Active; Activity [22]: Active; inhibition [23]: Active; Activity [24]: Active; Activity [25]: Active; PF [26]: 7.73; inhibition [27]: Active; inhibition [28]: Active
